Source: ChEMBL document CHEMBL4689842, “EUbOPEN Chemogenomics Library wave 1” (2021)
Several values for one entry are separate records, joined by “and”; a condition that tells them apart may be missing. Equal entries are not always repeated.

Tested on: Fibroblast
Assay: Multiplex assay against human fibroblast
Format: toxicity, cell-based
How it was run: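 Cells were classed with CellPathfinder machine-learning gating, first as Hoechst high-intensity objects or normal cells, then (normal cells) as healthy, pyknosed or fragmented nuclei, and finally (pyknosed cells) as mitotic or apoptotic. Staining of live cells at seeding used Hoechst33342, BioTracker Green Microtubule Cytoskeleton Dye, MitoTracker Red and Annexin V Alexa Fluor 680, with imaging on a CQ1 microscope at 37°C and 5% CO2 after compound addition. Tubulin, mitochondrial-mass and membrane-permeability phenotypes are per cents of healthy-nucleus cells.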

[1] = 12 h, 1 µM, compound concentration 1 uM, replicate 1
[2] = 12 h, 1 µM, compound concentration 1 uM, replicate 2
[3] = 12 h, 10 µM, compound concentration 10 uM, replicate 1
[4] = 12 h, 10 µM, compound concentration 10 uM, replicate 2
[5] = 24 h, 1 µM, compound concentration 1 uM, replicate 1
[6] = 24 h, 1 µM, compound concentration 1 uM, replicate 2
[7] = 24 h, 10 µM, compound concentration 10 uM, replicate 1
[8] = 24 h, 10 µM, compound concentration 10 uM, replicate 2
[9] = 48 h, 10 µM, compound concentration 10 uM, replicate 1
[10] = 48 h, 10 µM, compound concentration 10 uM, replicate 2

`C=CC(=O)Nc1ccc2[nH]c(=O)n(C3CCN(Cc4ccc(-c5nc6cc[nH]c(=O)c6cc5-c5ccccc5)cc4)CC3)c2c1` [Borussertib] was tested, and the “Population Apoptotic (%)” value [1] was 64%, the “Population Fragmented Nuclei (%)” value [1] was 31% and the “Population Healthy Nuclei (%)” value [1] was 51%. The “Population Hoechst High Intensity Objects (%)” value [1] was 13%, the “Population Membrane Permeable-Phenotype (%)” value [1] was 10% and the “Population Mitochondria Different-Phenotype (%)” value [1] was 5%. The “Population Mitotic Cells (%)” value [1] was 36%, the “Population Normal (%)” value [1] was 86% and the “Population Pyknosed Nuclei (%)” value [1] was 17%. The “Population Tubulin-Different-Phenotype (%)” value [1] was 4%, the “Total Cell Count” value [1] was 169 and the “Population Apoptotic (%)” value [2] was 33%. The “Population Fragmented Nuclei (%)” value [2] was 63%, the “Population Healthy Nuclei (%)” value [2] was 31% and the “Population Hoechst High Intensity Objects (%)” value [2] was 30%. The “Population Membrane Permeable-Phenotype (%)” value [2] was 11%, the “Population Mitochondria Different-Phenotype (%)” value [2] was 0% and the “Population Mitotic Cells (%)” value [2] was 66%. The “Population Normal (%)” value [2] was 69%, the “Population Pyknosed Nuclei (%)” value [2] was 5% and the “Population Tubulin-Different-Phenotype (%)” value [2] was 16%. The “Total Cell Count” value [2] was 83, the “Population Apoptotic (%)” value [3] was 60% and the “Population Fragmented Nuclei (%)” value [3] was 27%. For the same molecule, the “Population Healthy Nuclei (%)” value [3] was 56%, the “Population Hoechst High Intensity Objects (%)” value [3] was 15% and the “Population Membrane Permeable-Phenotype (%)” value [3] was 6%. For the same molecule, the “Population Mitochondria Different-Phenotype (%)” value [3] was 4%, the “Population Mitotic Cells (%)” value [3] was 39% and the “Population Normal (%)” value [3] was 84%. For the same molecule, the “Population Pyknosed Nuclei (%)” value [3] was 16%, the “Population Tubulin-Different-Phenotype (%)” value [3] was 27% and the “Total Cell Count” value [3] was 304. The “Population Apoptotic (%)” value [4] was 44%, the “Population Fragmented Nuclei (%)” value [4] was 64% and the “Population Healthy Nuclei (%)” value [4] was 22%. For the same molecule, the “Population Hoechst High Intensity Objects (%)” value [4] was 29%, the “Population Membrane Permeable-Phenotype (%)” value [4] was 25% and the “Population Mitochondria Different-Phenotype (%)” value [4] was 18%. For the same molecule, the “Population Mitotic Cells (%)” value [4] was 55%, the “Population Normal (%)” value [4] was 71% and the “Population Pyknosed Nuclei (%)” value [4] was 12%. For the same molecule, the “Population Tubulin-Different-Phenotype (%)” value [4] was 68%, the “Total Cell Count” value [4] was 100 and the “Population Apoptotic (%)” value [5] was 66%. The “Population Fragmented Nuclei (%)” value [5] was 29%, the “Population Healthy Nuclei (%)” value [5] was 56% and the “Population Hoechst High Intensity Objects (%)” value [5] was 13%. For the same molecule, the “Population Membrane Permeable-Phenotype (%)” value [5] was 4%, the “Population Mitochondria Different-Phenotype (%)” value [5] was 2% and the “Population Mitotic Cells (%)” value [5] was 33%. For the same molecule, the “Population Normal (%)” value [5] was 86%, the “Population Pyknosed Nuclei (%)” value [5] was 14% and the “Population Tubulin-Different-Phenotype (%)” value [5] was 6%. The “Total Cell Count” value [5] was 170, the “Population Apoptotic (%)” value [6] was 100% and the “Population Fragmented Nuclei (%)” value [6] was 56%. For the same molecule, the “Population Healthy Nuclei (%)” value [6] was 41%, the “Population Hoechst High Intensity Objects (%)” value [6] was 32% and the “Population Membrane Permeable-Phenotype (%)” value [6] was 5%. The “Population Mitochondria Different-Phenotype (%)” value [6] was 10%, the “Population Mitotic Cells (%)” value [6] was 0% and the “Population Normal (%)” value [6] was 67%. For the same molecule, the “Population Pyknosed Nuclei (%)” value [6] was 2%, the “Population Tubulin-Different-Phenotype (%)” value [6] was 10% and the “Total Cell Count” value [6] was 68. The “Population Apoptotic (%)” value [7] was 55%, the “Population Fragmented Nuclei (%)” value [7] was 30% and the “Population Healthy Nuclei (%)” value [7] was 56%. The “Population Hoechst High Intensity Objects (%)” value [7] was 23%, the “Population Membrane Permeable-Phenotype (%)” value [7] was 2% and the “Population Mitochondria Different-Phenotype (%)” value [7] was 2%. For the same molecule, the “Population Mitotic Cells (%)” value [7] was 44%, the “Population Normal (%)” value [7] was 76% and the “Population Pyknosed Nuclei (%)” value [7] was 13%. For the same molecule, the “Population Tubulin-Different-Phenotype (%)” value [7] was 22%, the “Total Cell Count” value [7] was 347 and the “Population Apoptotic (%)” value [8] was 33%. The “Population Fragmented Nuclei (%)” value [8] was 55%, the “Population Healthy Nuclei (%)” value [8] was 39% and the “Population Hoechst High Intensity Objects (%)” value [8] was 40%. The “Population Membrane Permeable-Phenotype (%)” value [8] was 4%, the “Population Mitochondria Different-Phenotype (%)” value [8] was 8% and the “Population Mitotic Cells (%)” value [8] was 66%. For the same molecule, the “Population Normal (%)” value [8] was 59%, the “Population Pyknosed Nuclei (%)” value [8] was 5% and the “Population Tubulin-Different-Phenotype (%)” value [8] was 43%. For the same molecule, the “Total Cell Count” value [8] was 97.
With `CCOC(=O)Nc1cc(-c2ccc(C)c(NS(C)(=O)=O)c2)nn2c(C)nnc12` the “Population Apoptotic (%)” value [1] was 75%, the “Population Fragmented Nuclei (%)” value [1] was 30% and the “Population Healthy Nuclei (%)” value [1] was 44%. The “Population Hoechst High Intensity Objects (%)” value [1] was 9%, the “Population Membrane Permeable-Phenotype (%)” value [1] was 9% and the “Population Mitochondria Different-Phenotype (%)” value [1] was 9%. The “Population Mitotic Cells (%)” value [1] was 24%, the “Population Normal (%)” value [1] was 90% and the “Population Pyknosed Nuclei (%)” value [1] was 24%. For the same molecule, the “Population Tubulin-Different-Phenotype (%)” value [1] was 10%, the “Total Cell Count” value [1] was 184 and the “Population Apoptotic (%)” value [2] was 60%. For the same molecule, the “Population Fragmented Nuclei (%)” value [2] was 55%, the “Population Healthy Nuclei (%)” value [2] was 34% and the “Population Hoechst High Intensity Objects (%)” value [2] was 35%. For the same molecule, the “Population Membrane Permeable-Phenotype (%)” value [2] was 16%, the “Population Mitochondria Different-Phenotype (%)” value [2] was 16% and the “Population Mitotic Cells (%)” value [2] was 40%. The “Population Normal (%)” value [2] was 64%, the “Population Pyknosed Nuclei (%)” value [2] was 9% and the “Population Tubulin-Different-Phenotype (%)” value [2] was 11%. For the same molecule, the “Total Cell Count” value [2] was 81, the “Population Apoptotic (%)” value [3] was 70% and 66% and the “Population Fragmented Nuclei (%)” value [3] was 30% and 28%. The “Population Healthy Nuclei (%)” value [3] was 45% and 56%, the “Population Hoechst High Intensity Objects (%)” value [3] was 15% and 13% and the “Population Mitochondria Different-Phenotype (%)” value [3] was 9% and 14%. The “Population Mitotic Cells (%)” value [3] was 29% and 33%, the “Population Normal (%)” value [3] was 84% and 86% and the “Population Pyknosed Nuclei (%)” value [3] was 23% and 15%. For the same molecule, the “Total Cell Count” value [3] was 84 and 231, the “Population Apoptotic (%)” value [4] was 50% and 40% and the “Population Healthy Nuclei (%)” value [4] was 86%. For the same molecule, the “Population Membrane Permeable-Phenotype (%)” value [4] was 9% and 0%, the “Population Mitotic Cells (%)” value [4] was 50% and 60% and the “Population Normal (%)” value [4] was 77% and 97%. For the same molecule, the “Population Pyknosed Nuclei (%)” value [4] was 2% and 5%, the “Total Cell Count” value [4] was 88 and 101 and the “Population Apoptotic (%)” value [5] was 61%. The “Population Fragmented Nuclei (%)” value [5] was 31%, the “Population Healthy Nuclei (%)” value [5] was 55% and the “Population Hoechst High Intensity Objects (%)” value [5] was 12%. For the same molecule, the “Population Membrane Permeable-Phenotype (%)” value [5] was 12%, the “Population Mitochondria Different-Phenotype (%)” value [5] was 2% and the “Population Mitotic Cells (%)” value [5] was 38%. For the same molecule, the “Population Normal (%)” value [5] was 87%, the “Population Pyknosed Nuclei (%)” value [5] was 12% and the “Population Tubulin-Different-Phenotype (%)” value [5] was 2%. For the same molecule, the “Total Cell Count” value [5] was 186, the “Population Apoptotic (%)” value [6] was 50% and the “Population Fragmented Nuclei (%)” value [6] was 48%. The “Population Healthy Nuclei (%)” value [6] was 42%, the “Population Hoechst High Intensity Objects (%)” value [6] was 31% and the “Population Membrane Permeable-Phenotype (%)” value [6] was 26%. The “Population Mitochondria Different-Phenotype (%)” value [6] was 5%, the “Population Mitotic Cells (%)” value [6] was 50% and the “Population Normal (%)” value [6] was 68%. The “Population Pyknosed Nuclei (%)” value [6] was 8%, the “Population Tubulin-Different-Phenotype (%)” value [6] was 15% and the “Total Cell Count” value [6] was 66. The “Population Apoptotic (%)” value [7] was 60% and 56%, the “Population Fragmented Nuclei (%)” value [7] was 22% and 18% and the “Population Healthy Nuclei (%)” value [7] was 47% and 66%. The “Population Hoechst High Intensity Objects (%)” value [7] was 6% and 12%, the “Population Membrane Permeable-Phenotype (%)” value [7] was 22% and 8% and the “Population Mitochondria Different-Phenotype (%)” value [7] was 6% and 4%. For the same molecule, the “Population Mitotic Cells (%)” value [7] was 39% and 43%, the “Population Normal (%)” value [7] was 94% and 88% and the “Population Pyknosed Nuclei (%)” value [7] was 29% and 15%. The “Total Cell Count” value [7] was 100 and 225, the “Population Healthy Nuclei (%)” value [8] was 46% and 90% and the “Population Membrane Permeable-Phenotype (%)” value [8] was 3% and 0%. The “Population Mitochondria Different-Phenotype (%)” value [8] was 10% and 16%, the “Population Mitotic Cells (%)” value [8] was 100% and 71% and the “Population Normal (%)” value [8] was 71% and 97%. The “Total Cell Count” value [8] was 88 and 137, the “Population Apoptotic (%)” value [9] was 54% and the “Population Fragmented Nuclei (%)” value [9] was 30%. The “Population Healthy Nuclei (%)” value [9] was 56%, the “Population Hoechst High Intensity Objects (%)” value [9] was 16% and the “Population Membrane Permeable-Phenotype (%)” value [9] was 16%. The “Population Mitochondria Different-Phenotype (%)” value [9] was 0%, the “Population Mitotic Cells (%)” value [9] was 45% and the “Population Normal (%)” value [9] was 83%. The “Population Pyknosed Nuclei (%)” value [9] was 12%, the “Population Tubulin-Different-Phenotype (%)” value [9] was 8% and the “Total Cell Count” value [9] was 105. For the same molecule, the “Population Apoptotic (%)” value [10] was 100%, the “Population Fragmented Nuclei (%)” value [10] was 18% and the “Population Healthy Nuclei (%)” value [10] was 80%. For the same molecule, the “Population Hoechst High Intensity Objects (%)” value [10] was 10%, the “Population Membrane Permeable-Phenotype (%)” value [10] was 2% and the “Population Mitochondria Different-Phenotype (%)” value [10] was 1%. The “Population Mitotic Cells (%)” value [10] was 0%, the “Population Normal (%)” value [10] was 89% and the “Population Pyknosed Nuclei (%)” value [10] was 0%. The “Population Tubulin-Different-Phenotype (%)” value [10] was 1% and the “Total Cell Count” value [10] was 114.
